Consider 23 compounds from ChEMBL document CHEMBL1136577, “Synthesis of 6-formyl-pyridine-2-carboxylate derivatives and their telomerase inhibitory activities” (Bioorg Med Chem Lett, 2003).

A value given as a limit tells only on which side of the number the result lay.

Assay [1] has as its target Telomerase reverse transcriptase (Homo sapiens, UniProt O14746). Nature of the assay: In vitro inhibitory activity of compound against telomerase. The procedure, abridged: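 Telomerase activity was measured by TRAP assay. Extension products were resolved on 10% nondenaturing polyacrylamide gel, stained with SYBR Green, and band intensity quantified by image analysis. IC50 was derived from the reduction in product signal.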

In the next assay the test system is A549. The experiment in a line: In vitro antiproliferative activity of compound against […] (human lung caner ) cell line was determined by SRB assay. The format is functional, cell-based. In a few lines:
(§1)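 Cells grown for 3 days with compound, then growth read by sulforhodamine B (SRB) staining. IC50 taken as the dose giving 50% growth inhibition of the cultured cells.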

Another assay relates to HL-60. The experiment in a line: In vitro antiproliferative activity of compound against HL-60 (human assay. Format: functional, cell-based. In a few lines: as §1
Another assay has as its system CAKI-2. The experiment in a line: In vitro antiproliferative activity of compound against Caki-2 (human renal caner ) cell line was determined by SRB assay. Format: functional, cell-based. In a few lines:
as §1

The test system of a further assay is HEC-1B cell line. Nature of the assay: In vitro antiproliferative activity of compound against HEC-1-B (human endometrical caner ) cell line was determined by SRB assay. The format is functional, cell-based. In a few lines: as §1
Another assay concerns HT-29. The experiment in a line: In vitro antiproliferative activity of compound against HT-29 (human colon caner ) cell line aws determined by SRB assay. The format is functional, cell-based. The procedure, abridged: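 Human tumour cell lines exposed to compound for 3 days, with growth measured by sulforhodamine B (SRB) staining. IC50 is the concentration that inhibits growth of 50% of the cultured cells.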

Sequence of Telomerase reverse transcriptase (O14746 whole entry): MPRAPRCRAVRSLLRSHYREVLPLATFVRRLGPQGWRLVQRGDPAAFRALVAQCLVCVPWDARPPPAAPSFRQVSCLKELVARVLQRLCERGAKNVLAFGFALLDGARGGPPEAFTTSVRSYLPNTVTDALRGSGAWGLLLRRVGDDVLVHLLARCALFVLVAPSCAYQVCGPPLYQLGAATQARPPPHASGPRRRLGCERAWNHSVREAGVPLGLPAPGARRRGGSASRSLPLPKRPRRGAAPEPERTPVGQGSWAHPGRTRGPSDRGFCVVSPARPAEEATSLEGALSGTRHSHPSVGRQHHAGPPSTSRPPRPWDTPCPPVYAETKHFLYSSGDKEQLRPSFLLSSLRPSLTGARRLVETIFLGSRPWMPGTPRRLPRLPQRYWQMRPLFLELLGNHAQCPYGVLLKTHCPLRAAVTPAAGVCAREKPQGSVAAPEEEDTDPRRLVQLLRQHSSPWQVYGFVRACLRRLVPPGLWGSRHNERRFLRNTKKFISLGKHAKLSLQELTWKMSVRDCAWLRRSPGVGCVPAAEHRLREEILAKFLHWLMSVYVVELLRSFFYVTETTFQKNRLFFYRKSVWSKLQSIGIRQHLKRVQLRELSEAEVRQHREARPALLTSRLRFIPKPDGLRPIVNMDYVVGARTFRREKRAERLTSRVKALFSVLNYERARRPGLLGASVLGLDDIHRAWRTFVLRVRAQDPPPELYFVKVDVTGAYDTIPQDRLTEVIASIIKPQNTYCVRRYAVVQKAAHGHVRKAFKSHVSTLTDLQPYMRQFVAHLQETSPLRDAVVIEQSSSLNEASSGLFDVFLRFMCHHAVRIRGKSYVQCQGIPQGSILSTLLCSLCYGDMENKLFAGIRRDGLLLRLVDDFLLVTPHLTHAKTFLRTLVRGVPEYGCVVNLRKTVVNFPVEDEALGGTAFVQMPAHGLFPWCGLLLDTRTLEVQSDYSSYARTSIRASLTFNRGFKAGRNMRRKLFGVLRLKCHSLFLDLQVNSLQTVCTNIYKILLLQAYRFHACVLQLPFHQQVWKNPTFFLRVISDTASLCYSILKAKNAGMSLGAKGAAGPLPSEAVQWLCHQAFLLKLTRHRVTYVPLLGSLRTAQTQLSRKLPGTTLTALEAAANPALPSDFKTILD

In assay [1], `O=Cc1cccc(C(=O)Sc2cccc(Cl)c2)n1` came in with a half-maximal inhibitory concentration (IC50) of 79 µM. As to `COc1ccccc1SC(=O)c1cccc(C=O)n1`, in assay [1], the concentration for half-maximal inhibition (IC50) is > 100 µM. As to `O=Cc1cccc(C(=O)Sc2ccc(Br)cc2)n1`, in assay [1], the IC50 is 56 µM. Still for that read-out and setting: with `CC(=O)Nc1ccc(SC(=O)c2cccc(C=O)n2)cc1` the figure was > 100 µM; with `O=Cc1cccc(C(=O)Sc2ccc(Cl)cc2)n1`, 33 µM; with `COc1ccc(SC(=O)c2cccc(C=O)n2)cc1`, 91 µM. Same read-out and setting: with `O=Cc1cccc(C(=O)Sc2ccc(F)c(F)c2)n1` the figure was 69 µM; with `O=Cc1cccc(C(=O)Oc2ccc(Cl)c(Cl)c2)n1`, > 100 µM; with `COc1cccc(SC(=O)c2cccc(C=O)n2)c1`, 76 µM. With `O=Cc1cccc(C(=O)Sc2ccc(Cl)c(Cl)c2)n1`, the half-inhibitory concentration (IC50) was 56.9 µM in the assay with A549; 24 µM in assay [1]; 13 µM in the assay on HL-60; > 300 µM with CAKI-2; 56.4 µM with HEC-1B cell line. Regarding `Cc1ccccc1SC(=O)c1cccc(C=O)n1`, the 50% inhibitory concentration (IC50) in assay [1] was > 100 µM.

`O=Cc1cccc(C(=O)Sc2cc(Cl)ccc2Cl)n1`: the half-inhibitory concentration (IC50) in assay [1] came to 68 µM. In assay [1], `O=Cc1cccc(C(=O)Sc2cc(Cl)cc(Cl)c2)n1` returned an IC50 of 64 µM. In the case of `Cc1cccc(SC(=O)c2cccc(C=O)n2)c1`, in assay [1], the half-inhibitory concentration (IC50) came to 76 µM. Same read-out and setting: as for `Cc1ccc(SC(=O)c2cccc(C=O)n2)cc1`, the figure is > 100 µM. Turning to `N#Cc1ccc(C=O)nc1SCc1c(Cl)cccc1Cl`, the half-maximal inhibitory concentration (IC50) in the assay on A549 is > 300 µM; in assay [1], 77 µM; with HL-60, 26.7 µM; in the assay on CAKI-2, > 300 µM; in the assay on HEC-1B cell line, 175 µM. Take `O=Cc1cccc(C(=O)Sc2ccc([N+](=O)[O-])cc2)n1`: half-maximal inhibition in assay [1] (IC50) required 75 µM. In other words, the double-digit micromolar range. Turning to `O=Cc1cccc(C(=O)Sc2ccccc2Cl)n1`, inhibition in assay [1] was half-maximal at 84 µM (IC50).

Compound `O=Cc1cccc(C(=O)Sc2ccc(F)cc2)n1` came in with a half-inhibitory concentration (IC50) in assay [1] of 64 µM. In turn, `O=Cc1cccc(C(=O)Sc2c(Cl)cc(Cl)cc2Cl)n1` returned an IC50 in assay [1] of 50 µM. This IC50 and that of the compound before are within 1.5-fold of each other. Still for that read-out and setting: as for `O=Cc1cccc(C(=O)Nc2ccc(Cl)c(Cl)c2)n1`, the figure is > 100 µM; as for `O=Cc1cccc(C(=O)Sc2c(Cl)cccc2Cl)n1`, 79 µM. Turning to `CC[C@@]1(O)C(=O)OCc2c1cc1n(c2=O)Cc2cc3ccccc3nc2-1` [CAMPTOTHECIN], the 50% inhibitory concentration (IC50) was determined as 2.53 µM in the assay with A549; 1.4 µM in the assay with HT-29; 0.066 µM with HL-60; 3.96 µM in the assay on CAKI-2; 8.64 µM in the assay on HEC-1B cell line.
